Calls of active or inactive are those of the source. The calls are words filed in the database; no cut-off is given here. Positions of bridges follow the written chain, without caps; N, C: chain ends. Residues, ends and D or L forms follow the SMILES beside them. Where only a bound is given, the exact number is not on record here.

Here are results for four compounds from ChEMBL document CHEMBL1944538, “Synthetic peptides derived from the sequence of a lasso peptide microcin J25 show antibacterial activity” (Bioorg Med Chem, 2012).

Series [1] relates to Salmonella enteritidis. In words: Antibacterial activity against Salmonella enteritidis PT8 up to 250 uM after 24 hrs by liquid growth inhibition assay. In kind it is functional, organism-based. The following applies: Salmonella enterica subsp. enterica serovar Enteritidis. The essentials: (§1)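 Liquid broth microdilution in LB. Peptide stocks were made in 20% methanol/water (1 or 2.5 mM), then serially doubled in water to final 0.01–100 or 0.5–250 µM. Inoculum was diluted to OD620 0.02–0.05. Plates ran 24 h at 37 °C and were read at OD620. MIC was the lowest concentration giving 100% growth inhibition (0.05 AU). Triplicate wells, three repeat experiments.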

Series [2] relates to Salmonella enterica subsp. enterica serovar Heidelberg. In words: Antibacterial activity against Salmonella heidelberg ATCC 8326 up to 250 uM after 24 hrs by liquid growth inhibition assay. It counts as functional. Summed up:
as §1

Series [3] deals with Enterococcus faecalis. In words: Antibacterial activity against Enterococcus faecalis ATCC 19433. It counts as functional, organism-based.
Series [4] relates to Salmonella enterica subsp. enterica serovar Newport. The series can be described thus: Antibacterial activity against Salmonella newport clinical isolate up to 250 uM after 24 hrs by liquid growth inhibition assay. It counts as functional. Summed up:
as §1

Series [5] concerns Salmonella enterica subsp. enterica serovar Montevideo. The series can be described thus: Antibacterial activity against Salmonella montevideo 20 up to 250 uM after 24 hrs by liquid growth inhibition assay. It counts as functional. The essentials:
as §1

For series [6], the system named is Escherichia coli. In words: Antibacterial activity against Escherichia coli DH5alpha up to 250 uM after 24 hrs by liquid growth inhibition assay. In kind it is functional, organism-based. The following applies: DH5[alpha]. Summed up:
as §1

Series [7] relates to Salmonella enteritidis. The series can be described thus: Antibacterial activity against Salmonella enteritidis AFLB 41 up to 250 uM after 24 hrs by liquid growth inhibition assay. The following applies: Salmonella enterica subsp. enterica serovar Enteritidis. In kind it is functional, organism-based. Summed up:
as §1

In series [8] the test system is Staphylococcus aureus. In words: Antibacterial activity against Staphylococcus aureus ATCC 6538. In kind it is functional, organism-based.
The nature of series [9]: Cytotoxicity against human MCF7 cells assessed as cell viability at 0.3 to 100 uM after 24 hrs by MTT assay. In kind it is cell-based. Conditions: read-out: Activity. Summed up: (§2)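 MTT assay. MDA-MB-435 cells were kept in RPMI 1640 and MCF7 cells in DMEM, both with 10% FBS, penicillin and streptomycin, at 37 °C and 5% CO2. Cells were seeded at 1×10^4/well and grown 24 h. Samples came from 1 mM stocks in 10% DMSO/water, twofold diluted to 0.3125–100 µM, and applied for 24 h. MTT (5 mg/mL) was added for 3.5 h, then DMSO solubilization and A570. Viability is relative to untreated cells; triplicate, mean.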

Series [10] in a line: Cytotoxicity against human MDA-MB-435 cells assessed as cell viability at 0.3 to 100 uM after 24 hrs by MTT assay. In kind it is cell-based. The following applies: read-out: Activity. Summed up:
as §2

The test system of series [11] is Escherichia coli. In words: Antibacterial activity against Escherichia coli MC4100 up to 250 uM after 24 hrs by liquid growth inhibition assay. It counts as functional, organism-based. The essentials: as §1
Series [12] deals with Salmonella enteritidis. The series can be described thus: Antibacterial activity against Salmonella enteritidis AFLB 11 up to 250 uM after 24 hrs by liquid growth inhibition assay. In kind it is functional, organism-based. Conditions: Salmonella enterica subsp. enterica serovar Enteritidis. The essentials:
as §1

Series [13] concerns Salmonella typhimurium. In words: Antibacterial activity against Salmonella Typhimurium ATCC 13311 up to 250 uM after 24 hrs by liquid growth inhibition assay. The following applies: Salmonella enterica subsp. enterica serovar Typhimurium. In kind it is functional, organism-based. Summed up:
as §1

Series [14] relates to Salmonella enteritidis. The series can be described thus: Antibacterial activity against Salmonella enteritidis AFLB 81 up to 250 uM after 24 hrs by liquid growth inhibition assay. It counts as functional, organism-based. The following applies: Salmonella enterica subsp. enterica serovar Enteritidis. The essentials:
as §1

For series [15], the system named is Salmonella enteritidis. In words: Antibacterial activity against Salmonella enteritidis ATCC 13076 up to 250 uM after 24 hrs by liquid growth inhibition assay. In kind it is functional, organism-based. Conditions: Salmonella enterica subsp. enterica serovar Enteritidis. Summed up:
as §1

For series [16], the system named is Salmonella enterica subsp. enterica serovar Choleraesuis. In words: Antibacterial activity against Salmonella choleraesuis ATCC 10708 up to 250 uM after 24 hrs by liquid growth inhibition assay. In kind it is functional.
The test system of series [17] is Salmonella paratyphi. In words: Antibacterial activity against Salmonella paratyphi up to 250 uM after 24 hrs by liquid growth inhibition assay. It counts as functional, organism-based. Conditions: Salmonella enterica subsp. enterica serovar Paratyphi A.
The subject of series [18] is Salmonella typhimurium. In words: Antibacterial activity against Salmonella Typhimurium AFLB 25 up to 250 uM after 24 hrs by liquid growth inhibition assay. It counts as functional, organism-based. Conditions: Salmonella enterica subsp. enterica serovar Typhimurium. The essentials: as §1

As to `CC[C@H](C)[C@H](NC(=O)CNC(=O)[C@@H](NC(=O)[C@H](Cc1ccccc1)NC(=O)[C@H](Cc1ccc(O)cc1)NC(=O)[C@@H]1CSSC[C@H](N)C(=O)NCC(=O)N[C@@H](C)C(=O)NCC(=O)N[C@@H](CCCCN)C(=O)N[C@@H](C(C)C)C(=O)N2CCC[C@H]2C(=O)N1)C(C)C)C(=O)NCC(=O)N[C@H](C(=O)N1CCC[C@H]1C(=O)N[C@H](C(=O)N[C@@H](CO)C(=O)N[C@@H](Cc1ccccc1)C(=O)N[C@@H](CCC(=O)O)C(=O)NCC(=O)O)[C@@H](C)CC)[C@@H](C)O` (H-CGAGKVPCYFVGIGTPISFEG-OH; disulfide 1-8), the result in series [1], in series [2], in series [3], in series [4], in series [5] and in series [6] was inactive. Moreover, the result in [7], in series [8], in [11], in series [12], in [13] and in [14] was inactive. The outcome in series [15], in series [16], in series [17] and in series [18] was inactive. Also, the viability at 24 h, up to 100 µM in series [9] and in series [10] was 75% in each case.

Consider `CC[C@H](C)[C@@H]1NC(=O)[C@@H]2CCCN2C(=O)CNC(=O)CNC(=O)[C@H](CCCNC(=N)N)NC(=O)CNC(=O)[C@H](C(C)C)NC(=O)[C@H](Cc2ccccc2)NC(=O)[C@H](Cc2ccc(O)cc2)NC(=O)[C@@H]2CSSC[C@H](NC(=O)[C@H](CCC(=O)O)NC1=O)C(=O)NCC(=O)N[C@@H](C)C(=O)NCC(=O)N[C@@H](Cc1cnc[nH]1)C(=O)N[C@@H](C(C)C)C(=O)N1CCC[C@H]1C(=O)N2` (cyclo(AGHVPCYFVGRGGPIECG); disulfide 6-17), for which the outcome in series [1], in series [2], in series [3], in series [4], in [5] and in series [6] was inactive. For the same compound, the outcome in [7], in [8], in [11], in series [12], in series [13] and in [14] was inactive. In addition, the outcome in [15], in series [16], in series [17] and in series [18] was inactive. The viability at 24 h, up to 100 µM in [9] and in [10] was more than 90% each time.

As to `CC[C@H](C)[C@H](NC(=O)[C@@H]1CCCN1C(=O)CNC(=O)CNC(=O)[C@H](CCCNC(=N)N)NC(=O)CNC(=O)[C@@H](NC(=O)[C@H](Cc1ccccc1)NC(=O)[C@H](Cc1ccc(O)cc1)NC(=O)[C@@H]1CSSC[C@H](N)C(=O)NCC(=O)N[C@@H](C)C(=O)N[C@@H](Cc2ccccc2)C(=O)N[C@@H](Cc2cnc[nH]2)C(=O)N[C@@H](C(C)C)C(=O)N2CCC[C@H]2C(=O)N1)C(C)C)C(=O)N[C@@H](CO)C(=O)N[C@@H](Cc1ccccc1)C(=O)O` (H-CGAFHVPCYFVGRGGPISF-OH; disulfide 1-8), the outcome in [1], in [2], in series [3], in series [4], in [5] and in series [6] was inactive. Moreover, the result in series [7], in series [8], in series [11], in series [12], in series [13] and in series [14] was inactive. For the same compound, the result in series [15], in [16], in [17] and in series [18] was inactive. Besides, the viability at 24 h, up to 100 µM in [9] and in series [10] was more than 90% throughout.

As to `CC[C@H](C)[C@H](NC(=O)CNC(=O)[C@@H](NC(=O)[C@H](Cc1ccccc1)NC(=O)[C@H](Cc1ccc(O)cc1)NC(=O)[C@@H]1CSSC[C@H](N)C(=O)NCC(=O)N[C@@H](C)C(=O)N[C@@H](CCCCN)C(=O)N[C@@H](Cc2cnc[nH]2)C(=O)N[C@@H](C(C)C)C(=O)N2CCC[C@H]2C(=O)N1)C(C)C)C(=O)NCC(=O)N[C@H](C(=O)N1CCC[C@H]1C(=O)N[C@H](C(=O)N[C@@H](CO)C(=O)N[C@@H](Cc1ccccc1)C(=O)N[C@@H](CCC(=O)O)C(=O)O)[C@@H](C)CC)[C@@H](C)O` (H-CGAKHVPCYFVGIGTPISFE-OH; disulfide 1-8), the result in series [1], in series [2], in [3], in series [4], in series [5] and in series [6] was inactive. The outcome in series [7], in series [8], in series [11], in [12], in series [13] and in [14] was inactive. Further, the outcome in series [15], in [16], in series [17] and in series [18] was inactive. Also, in [9], the viability at 24 h, up to 100 µM worked out at 75%.
